Data taken from ChEMBL document CHEMBL5032505, “Design, Synthesis, and Activity Evaluation of Stereoconfigured Tartarate Derivatives as Potential Anti-inflammatory Agents In Vitro and In Vivo” (J Med Chem, 2021).
The source made the active and inactive calls. The rule behind the calls is not given here.

Tests used:
[1] = target: T1, Prostaglandin G/H synthase 1 (Ovis aries) (UniProt P05979); assay: Binding affinity to ovine COX-1 assessed as change in entropy by isothermal titration calorimetry
T1 sequence (whole entry): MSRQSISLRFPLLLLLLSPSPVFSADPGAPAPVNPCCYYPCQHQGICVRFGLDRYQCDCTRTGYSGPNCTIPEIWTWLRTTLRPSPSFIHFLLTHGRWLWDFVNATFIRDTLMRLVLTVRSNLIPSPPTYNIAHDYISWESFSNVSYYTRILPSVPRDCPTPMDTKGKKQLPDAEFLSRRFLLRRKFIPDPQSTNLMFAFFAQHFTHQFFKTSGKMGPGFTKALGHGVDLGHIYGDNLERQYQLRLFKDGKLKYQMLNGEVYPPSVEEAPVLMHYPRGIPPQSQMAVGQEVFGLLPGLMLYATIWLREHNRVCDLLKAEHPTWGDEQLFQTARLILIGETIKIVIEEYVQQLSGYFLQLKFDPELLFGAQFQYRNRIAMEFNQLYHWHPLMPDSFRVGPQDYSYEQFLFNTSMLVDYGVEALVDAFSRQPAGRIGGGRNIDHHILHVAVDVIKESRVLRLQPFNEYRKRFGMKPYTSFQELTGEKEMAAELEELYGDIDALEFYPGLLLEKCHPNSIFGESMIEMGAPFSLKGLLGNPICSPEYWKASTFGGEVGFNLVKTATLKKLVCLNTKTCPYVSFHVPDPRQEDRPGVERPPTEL
Method in brief: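 ITC at 25 °C in 0.1 M Tris buffer. Ligand at 100 μM in DMSO:Tris (1:9) titrated from a syringe stirred at 500 rpm into enzyme in the sample cell, 120 s spacing. 40 × 1 μL injections, except COX-1 at 20 × 2 μL. Buffer-only control titrations were subtracted.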

Mus musculus [2] = assay: Analgesic activity in Swiss albino mouse assessed as inhibition of acetic acid-induced writhing at 5 mg/kg, ip preincubated for 30 mins with L-NIL followed by compound addition for 30 mins prior to acetic acid challenge and measured after 30 mins; format: functional, organism-based; conditions: time 60.0 min
[3] = target: Prostaglandin G/H synthase 1 (Homo sapiens) (UniProt P23219); assay: Inhibition of COX1 in human whole blood assessed as reduction in calcium ionophore-stimulated TXB2 production by ELISA; format: tissue-based
Prostaglandin G/H synthase 1 (Homo sapiens), sequence (P23219 whole entry): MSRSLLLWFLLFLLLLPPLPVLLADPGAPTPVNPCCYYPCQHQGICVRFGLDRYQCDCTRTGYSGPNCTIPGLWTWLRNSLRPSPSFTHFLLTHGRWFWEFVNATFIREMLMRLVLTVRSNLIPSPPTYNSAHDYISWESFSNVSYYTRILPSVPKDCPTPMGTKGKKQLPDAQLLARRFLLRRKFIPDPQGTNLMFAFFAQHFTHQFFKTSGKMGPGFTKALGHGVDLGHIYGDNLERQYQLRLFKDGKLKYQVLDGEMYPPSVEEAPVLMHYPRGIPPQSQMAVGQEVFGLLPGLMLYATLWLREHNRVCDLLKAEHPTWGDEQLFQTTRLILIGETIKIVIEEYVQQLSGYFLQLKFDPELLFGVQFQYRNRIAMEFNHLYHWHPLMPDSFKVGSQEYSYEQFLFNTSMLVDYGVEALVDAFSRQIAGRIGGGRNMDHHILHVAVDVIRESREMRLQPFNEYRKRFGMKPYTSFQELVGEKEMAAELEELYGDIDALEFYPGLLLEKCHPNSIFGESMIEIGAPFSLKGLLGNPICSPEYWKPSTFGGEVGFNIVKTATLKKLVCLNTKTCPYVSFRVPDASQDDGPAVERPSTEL

[4] = target: T2, Prostaglandin G/H synthase 2 (Homo sapiens) (UniProt P35354)
T2 sequence (whole entry): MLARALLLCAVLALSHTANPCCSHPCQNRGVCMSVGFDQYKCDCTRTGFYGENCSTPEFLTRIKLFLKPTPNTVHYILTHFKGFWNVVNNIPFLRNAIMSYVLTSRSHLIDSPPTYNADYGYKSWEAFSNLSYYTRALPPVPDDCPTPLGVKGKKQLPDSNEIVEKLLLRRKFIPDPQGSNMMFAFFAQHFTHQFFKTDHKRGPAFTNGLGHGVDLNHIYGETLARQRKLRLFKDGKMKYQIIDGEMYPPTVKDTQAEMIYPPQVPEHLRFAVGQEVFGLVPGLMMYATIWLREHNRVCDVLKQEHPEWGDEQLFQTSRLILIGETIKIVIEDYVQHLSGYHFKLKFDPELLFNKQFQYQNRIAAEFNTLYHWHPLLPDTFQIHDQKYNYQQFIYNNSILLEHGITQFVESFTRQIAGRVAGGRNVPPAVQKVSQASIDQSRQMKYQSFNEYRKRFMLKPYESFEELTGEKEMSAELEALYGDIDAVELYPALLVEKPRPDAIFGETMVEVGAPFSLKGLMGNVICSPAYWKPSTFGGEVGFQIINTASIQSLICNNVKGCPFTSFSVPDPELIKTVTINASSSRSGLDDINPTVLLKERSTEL

Mus musculus [5] = assay: Antiinflammatory activity against Swiss albino mouse assessed as reduction in carragenan-induced paw edema at 2.5 mg/kg treated 30 mins prior to carrageenan challenge and measured upto 360 mins relative to control; format: functional; set-up: scale not given: the % may be the effect or the level left; conditions: time 390 min, 6.5 h
Method in brief: (§1)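 100 μL freshly prepared 1% carrageenan injected into the subplantar hind paw, with indomethacin (10 mg/kg) or test compound given 30 min before. Dose–response arm used 0.5, 2.5, 5, 10, 20 mg/kg. Six animals per group. Paw thickness (mm) read at 15, 30, 60, 120, 180, 240, 300, 360 min. Result expressed as % decrease versus control.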

[6] = Cmax in Swiss albino mouse at 10 mg/kg, ip measured upto 24 hrs by LC-MS analysis; format: ADME, organism-based; set-up: route intraperitoneal, dose 10 mg/kg, time <=24; conditions: in vivo
Method in brief: (§2)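 Swiss albino mice (25−35 g), either sex, 10 groups of three. 10 mg/kg suspended in 0.1% CMC, given i.p. Ketamine anaesthesia (50 mg/kg i.p.). Jugular vein blood taken at 30, 45, 60 min and 2, 3, 4, 6, 8, 11, 24 h into heparinised tubes, triplicate samples per time point.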

Glycine max [7] = test system: Glycine max
Mus musculus [8] = assay: Antiinflammatory activity against Swiss albino mouse assessed as reduction in carragenan-induced paw edema at 10 mg/kg treated 30 mins prior to carrageenan challenge and measured upto 360 mins relative to control; format: functional; set-up: scale not given: the % may be the effect or the level left; conditions: time 390 min, 6.5 h; method in brief: as §1
[9] = target: T2, Prostaglandin G/H synthase 2 (Homo sapiens); remark: listed apart in the source
Albumin [10] = target: T3, Albumin (Homo sapiens, UniProt P02768); assay: Binding affinity to HSA assessed as change in entropy by isothermal titration calorimetry
T3 sequence (P02768 whole entry): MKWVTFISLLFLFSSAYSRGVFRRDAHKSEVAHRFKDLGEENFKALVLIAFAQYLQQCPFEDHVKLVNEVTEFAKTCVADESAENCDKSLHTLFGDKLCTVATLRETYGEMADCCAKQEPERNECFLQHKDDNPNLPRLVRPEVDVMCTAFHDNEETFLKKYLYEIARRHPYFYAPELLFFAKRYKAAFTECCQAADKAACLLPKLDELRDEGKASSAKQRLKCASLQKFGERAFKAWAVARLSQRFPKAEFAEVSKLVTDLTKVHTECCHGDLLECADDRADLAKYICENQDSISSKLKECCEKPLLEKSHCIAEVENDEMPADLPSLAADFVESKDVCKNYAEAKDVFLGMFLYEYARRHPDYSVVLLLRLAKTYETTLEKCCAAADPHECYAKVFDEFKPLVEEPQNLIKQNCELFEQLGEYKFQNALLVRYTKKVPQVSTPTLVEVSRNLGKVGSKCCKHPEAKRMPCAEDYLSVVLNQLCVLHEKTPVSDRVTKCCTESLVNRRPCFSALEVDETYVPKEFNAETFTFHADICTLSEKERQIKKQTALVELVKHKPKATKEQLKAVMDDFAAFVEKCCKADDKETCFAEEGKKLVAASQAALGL
Method in brief: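 Isothermal titration calorimetry at 25 °C. Ligand at 100 μM in DMSO:0.1 M Tris buffer (1:9), loaded in the syringe and stirred at 500 rpm. HSA (0.05 g per mL Tris buffer) placed in the sample cell. Forty 1 μL injections at 120 s intervals. Heats corrected with control titrations: ligand into buffer, and buffer into protein. Binding parameters fitted with a single-site model (Q = nΘMtΔHVo).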

[11] = Tmax in Swiss albino mouse at 10 mg/kg, ip measured upto 24 hrs by LC-MS analysis; format: ADME, organism-based; conditions: in vivo; method in brief: as §2
Mus musculus [12] = assay: Antiinflammatory activity against Swiss albino mouse assessed as reduction in carragenan-induced paw edema at 20 mg/kg treated 30 mins prior to carrageenan challenge and measured upto 360 mins relative to control; format: functional; set-up: scale not given: the % may be the effect or the level left; conditions: time 390 min, 6.5 h; method in brief: as §1
[13] = target: T2, Prostaglandin G/H synthase 2 (Homo sapiens); remark: listed apart in the source
Albumin [14] = target: T3, Albumin; assay: Binding affinity to HSA assessed as association constant at equilibrium by isothermal titration calorimetry
Mus musculus [15] = assay: Analgesic activity in Swiss albino mouse assessed as inhibition of acetic acid-induced writhing at 5 mg/kg, ip administered 30 mins prior to acetic acid challenge and measured after 30 mins relative to control; format: functional; set-up: scale not given: the % may be the effect or the level left; conditions: time 60 min, 1 h
Method in brief: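 Mice pretreated i.p. with indomethacin (10 mg/kg) or test compound (5 mg/kg) 30 min before 0.6% v/v acetic acid injection. Control group also received acetic acid. Animals placed in a transparent box and abdominal writhings counted for 30 min. Six animals per group, one-way ANOVA with Tukey's test, mean ± SEM.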

Glycine max [16] = test system: Glycine max; remark: listed apart in the source
Mus musculus [17] = assay: Antiinflammatory activity against Swiss albino mouse assessed as reduction in carragenan-induced paw edema at 5 mg/kg treated 30 mins prior to carrageenan challenge and measured upto 360 mins relative to control; format: functional; set-up: scale not given: the % may be the effect or the level left; conditions: time 390 min, 6.5 h; method in brief: as §1

- TdeltaS [1]: -2490 kJ/mol
- Activity [3]: 1.6 ng/mL
- deltaG [4]: -33 kJ/mol
- Cmax [6]: 26000 ng/mL
- deltaG (Glycine max [7]): -29.3 kJ/mol
- Ka [9]: 6.07 10^5/M
- TdeltaS (Albumin [10]): -1080 kJ/mol
- Tmax [11]: 1 h
- deltaH [13]: -43.7 kJ/mol
- Ka (Albumin [14]): 11800 M⁻¹
- deltaH (Glycine max [16]): -41.8 kJ/mol
Structure (SMILES): O=C(O)Cn1nncc1CO[C@@H](C(=O)O)[C@@H](OCc1cnnn1CC(=O)O)C(=O)O
- Activity (Mus musculus [2]): Active
- Activity (Mus musculus [5]): 5.4%
- Activity (Mus musculus [8]): 36.5%
- Activity (Mus musculus [12]): 38.5%
- Activity (Mus musculus [15]): 65%
- Activity (Mus musculus [17]): 32.6%
